From ChEMBL document CHEMBL3526021, “NADPH-cytochrome P450 oxidoreductase: roles in physiology, pharmacology, and toxicology” (Drug Metab Dispos, 2013) come the findings set out here.

SMILES strings stand for the structures.

Series [1] can be described thus: AUC (0 to last) in liver Por deleted-reductase conditional null mouse at 2.5 mg/kg, po treated 10 days after 40 mg/kg, ip 3-methylcholanthrene administration by liquid chromatography-tandem mass spectrometry. The following applies: in vivo. It is filed as ADME, organism-based. The procedure, abridged: (§1)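 Adult male mice (n = 3): Por lox/lox wild type, or RCN (Por lox/lox plus Cre under CYP1A1 promoter). Pretreated i.p. in corn oil with either 3-MC 40 mg/kg as a single dose, or BNF 80 mg/kg daily for 4 days. After 10 days, oral dosing at 2.5 mg/kg. Serial tail-vein blood was analysed by LC-MS/MS for parent drug; mean ± SD.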

Series [2] can be described thus: AUC (0 to last) in liver and gut Por deleted-reductase conditional null mouse at 2.5 mg/kg, po treated 10 days after 80 mg/kg, ip beta-naphthoflavone administration by liquid chromatography-tandem mass spectrometry. It is filed as ADME, organism-based. To be noted: in vivo. The gist of the method: as §1
A short description of series [3]: Cmax in Por lox/lox wild type mouse at 2.5 mg/kg, po treated 10 days after 40 mg/kg, ip 3-methylcholanthrene administration by liquid chromatography-tandem mass spectrometry. It is filed as ADME, organism-based. The following applies: in vivo. The gist of the method:
as §1

Series [4] in a line: AUC (0 to infinity) in liver and gut Por deleted-reductase conditional null mouse at 2.5 mg/kg, po treated 10 days after 80 mg/kg, ip beta-naphthoflavone administration by liquid chromatography-tandem mass spectrometry. It is filed as ADME, organism-based. To be noted: in vivo. The procedure, abridged:
as §1

The nature of series [5]: Cmax in Por lox/lox wild type mouse at 2.5 mg/kg, po treated 10 days after 80 mg/kg, ip beta-naphthoflavone administration by liquid chromatography-tandem mass spectrometry. It is filed as ADME, organism-based. To be noted: in vivo. The gist of the method: as §1
The nature of series [6]: in vivo. To be noted: mouse, po, 2.5 mg/kg.
Series [7] in a line: Clearance in Por lox/lox wild type mouse at 2.5 mg/kg, po treated 10 days after 80 mg/kg, ip beta-naphthoflavone administration by liquid chromatography-tandem mass spectrometry. The following applies: in vivo. It is filed as ADME, organism-based. The gist of the method:
as §1

Series [8] can be described thus: Clearance in liver Por deleted-reductase conditional null mouse at 2.5 mg/kg, po treated 10 days after 40 mg/kg, ip 3-methylcholanthrene administration by liquid chromatography-tandem mass spectrometry. It is filed as ADME, organism-based. The following applies: in vivo. The procedure, abridged: as §1
A short description of series [9]: AUC (0 to infinity) in liver Por deleted-reductase conditional null mouse at 2.5 mg/kg, po treated 10 days after 40 mg/kg, ip 3-methylcholanthrene administration by liquid chromatography-tandem mass spectrometry. It is filed as ADME, organism-based. To be noted: in vivo. The procedure, abridged: as §1
Series [10] can be described thus: in vivo. To be noted: mouse, po, 2.5 mg/kg. The source holds these as a separate data set.
Series [11] can be described thus: Clearance in liver and gut Por deleted-reductase conditional null mouse at 2.5 mg/kg, po treated 10 days after 80 mg/kg, ip beta-naphthoflavone administration by liquid chromatography-tandem mass spectrometry. It is filed as ADME, organism-based. The following applies: in vivo. The procedure, abridged: as §1
Series [12] is described as follows: Cmax in liver Por deleted-reductase conditional null mouse at 2.5 mg/kg, po treated 10 days after 40 mg/kg, ip 3-methylcholanthrene administration by liquid chromatography-tandem mass spectrometry. It is filed as ADME, organism-based. The following applies: in vivo. The procedure, abridged:
as §1

A short description of series [13]: AUC (0 to last) in Por lox/lox wild type mouse at 2.5 mg/kg, po treated 10 days after 40 mg/kg, ip 3-methylcholanthrene administration by liquid chromatography-tandem mass spectrometry. It is filed as ADME, organism-based. To be noted: plasma. The gist of the method: as §1
The nature of series [14]: in vivo. To be noted: mouse, po, 2.5 mg/kg. The source holds these as a separate data set.
A short description of series [15]: AUC (0 to last) in Por lox/lox wild type mouse at 2.5 mg/kg, po treated 10 days after 80 mg/kg, ip beta-naphthoflavone administration by liquid chromatography-tandem mass spectrometry. It is filed as ADME, organism-based. The following applies: plasma. The procedure, abridged:
as §1

Another series deals with Mus musculus. As to the kind of experiment: AUC (0 to infinity) in Por lox/lox wild type mouse at 2.5 mg/kg, po treated 10 days after 40 mg/kg, ip 3-methylcholanthrene administration by liquid chromatography-tandem mass spectrometry. It is filed as ADME, organism-based, Plasma. The following applies: in vivo, 240 h. The procedure, abridged: as §1
The nature of series [16]: AUC (0 to infinity) in Por lox/lox wild type mouse at 2.5 mg/kg, po treated 10 days after 80 mg/kg, ip beta-naphthoflavone administration by liquid chromatography-tandem mass spectrometry. It is filed as ADME, organism-based. The following applies: plasma. The procedure, abridged:
as §1

Series [17] in a line: Cmax in liver and gut Por deleted-reductase conditional null mouse at 2.5 mg/kg, po treated 10 days after 80 mg/kg, ip beta-naphthoflavone administration by liquid chromatography-tandem mass spectrometry. To be noted: in vivo. It is filed as ADME, organism-based. The gist of the method: as §1
Series [18] is described as follows: in vivo. The following applies: mouse, po, 2.5 mg/kg. This is another data set of the same source.

In the case of `Cc1ncc2n1-c1ccc(Cl)cc1C(c1ccccc1F)=NC2` [MIDAZOLAM], the AUC(0-t) at 240 h was 2100 ng·h/mL in series [1], 5520 ng·h/mL in series [2], 125 ng·h/mL in series [13] and 228 ng·h/mL in series [15]. In addition, the Cmax in series [3] was 110 ng/mL; in [5], 140 ng/mL; in [12], 900 ng/mL; in series [17], 2300 ng/mL. The values for the AUC(0-inf) in series [4], in [9] and in series [16] were 5830 ng·h/mL, 2250 ng·h/mL and 278 ng·h/mL, respectively. Moreover, the half-life at 240 h in the series “in vivo [6]” was 68 min; in “in vivo [10]”, 114 min; in the series “in vivo [14]” it was 128 min; in the series “in vivo [18]”, 115 min. The CL/F was found to be 180 mL/min/kg in series [7], 26.8 mL/min/kg in [8] and 9.3 mL/min/kg in [11]. In addition, the AUC with Mus musculus turned out to be 8.7 µg·min/mL.

A word on the AUC(0-t): it is the area under the concentration-time curve up to a stated or last time point. A high value points to high exposure. A word on the Cmax: it is the highest concentration seen after dosing. The term AUC(0-inf) denotes total exposure, with the tail of the curve extrapolated. A lower AUC(0-inf) goes with low exposure. By half-life is commonly meant the time in which the quantity being followed falls by half. Low values mean rapid decline, high ones slow decline. The CL/F is the apparent clearance, not corrected for the fraction that reaches the circulation. Broadly, the AUC is concentration integrated over time. A higher AUC goes with more exposure.
